Sampled rows, rich in hits. Any-hit rate of the full collection: about 2.6%.
CFTR F508del cor: correctors of CFTR F508del function in bronchial epithelial cells; CFBE cells, YFP halide quenching; stimulated with forskolin plus potentiator P3; % fluorescence drop versus neutral controls; activity (quench increase), % at 7.58 µM; 350,000 compounds, 0.36% hits;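 active means mean added fluorescence quench of at least 8% versus neutral control, with both replicates also reaching 8%; inconclusive means only one of the mean or replicate conditions met; inactive means mean below 8% and not both replicates reaching 8%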;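 further: cells transiently co-express mutant CFTR-F508del with the halide-sensitive YFP; corrector assay measuring rescue of mutant channel to the surface after 24 h compound exposure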
miR-122 sensor: miR-122 inhibition in Huh7 cells; Huh7 miR-122 Renilla luciferase sensor, 48 h; neutral wells = 0, positive control = 100; activation (reporter increase), % at 12.5 µM; 340,000 compounds, 0.3% hits; AID 602342;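 active means mean replicate activation score at least 90 and every replicate individually at or above 90; inconclusive means only one of the two criteria met; inactive means neither criterion met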;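 further: higher luciferase means less miR-122 activity so hits act as miR-122 inhibitors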
E-sel inducer: E-selectin induction on HUVECs. HUVEC E-selectin immunofluorescence imaging; normalized: neutral wells 0, TNF-alpha wells 100. activation, % at 7.58 µM. 260,000 compounds, 0.37% hits. AID 686992;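 active means mean E-selectin-positive cell signal at least 10% of the positive control, reached in at least 60% of replicates, without over 20% cell loss; inconclusive means no rule given, readout overlaps actives, possibly toxicity-flagged; inactive means the rest, including those meeting only one limit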
Target sequence (P16581 whole entry, looked up): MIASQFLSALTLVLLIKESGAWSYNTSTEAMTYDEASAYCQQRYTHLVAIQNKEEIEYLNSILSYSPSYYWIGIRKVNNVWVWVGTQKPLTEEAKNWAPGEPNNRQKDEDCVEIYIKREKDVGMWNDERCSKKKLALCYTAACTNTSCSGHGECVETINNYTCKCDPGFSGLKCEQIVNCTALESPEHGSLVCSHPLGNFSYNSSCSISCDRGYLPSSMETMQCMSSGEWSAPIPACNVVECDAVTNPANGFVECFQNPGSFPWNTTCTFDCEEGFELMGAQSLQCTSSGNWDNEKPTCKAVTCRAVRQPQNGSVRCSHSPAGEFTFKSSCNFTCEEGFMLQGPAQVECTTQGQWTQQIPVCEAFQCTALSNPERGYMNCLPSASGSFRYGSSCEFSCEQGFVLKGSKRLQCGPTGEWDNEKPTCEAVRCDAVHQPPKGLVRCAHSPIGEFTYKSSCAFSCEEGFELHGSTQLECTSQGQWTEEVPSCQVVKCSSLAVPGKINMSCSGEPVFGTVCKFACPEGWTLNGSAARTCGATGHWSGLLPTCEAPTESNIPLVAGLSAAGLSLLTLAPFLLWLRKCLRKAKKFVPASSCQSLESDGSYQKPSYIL
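assay system = HUVEC, human umbilical vein endothelial cells | input = 3,000 HUVEC seeded per well | medium = EGM-2 growth medium on 0.1% gelatin-coated wells | dosing = one compound dose added by pin transfer | signal = immunofluorescence imaging | read-out basis = % PE-positive cells | control set = TNF-alpha, DMSO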
ERAP1 HTS inh: blocks human ERAP1 aminopeptidase activity; AID 652197; recombinant ERAP1, Leu-AMC fluorescence, 60 min; 340,000 compounds, 0.15% hits; inhibition, % at 10.7 µM; Q9NZ08;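 active means mean replicate inhibition of at least 30%, or all replicates individually reaching that 30% level; inactive means mean below 30% and not every replicate reaching it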;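 further: 0% = neutral control wells and 100% = L-leucinethiol positive control wells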
DENV2 CPE rescue: DENV2-induced cell death inhibition. 350,000 compounds, 1.7% hits. CPE inhibition, % at 9.99 µM. AID 651640. DENV2-infected cells, cytopathic effect rescue, plate reader; in the data active means CPE inhibition above about 20%, passing the limit was not always enough; inconclusive means no clear call, values can overlap the other calls; tested in BHK-21 cells;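 further: 0% = median of neutral control wells and 100% = median of positive control wells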
INS-1E GSIS act: GLuc luminescence reporter in INS-1E cells, primary screen for activators of glucose-dependent secretion of insulin. INS-1E GLuc reporter insulin secretion, 2-3 h. activation, % at 16.6 µM. 370,000 compounds, 0.61% hits. AID 743287;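 active means lowest replicate activation of at least 40%, so every replicate reaches that level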;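 further: 0% = median of neutral control wells and 100% = median of IBMX positive control wells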
* marks the source's active call; other numbers are inactive results; ? = inconclusive; / = no result shown; ! = not active in a repeat; [ ] = dose if it differs, or a comment.

SMILES | CFTR F508del cor | miR-122 sensor | E-sel inducer | ERAP1 HTS inh | DENV2 CPE rescue | INS-1E GSIS act
COc1ccc(S(=O)(=O)Nc2cccc3c2O[C@@H](CN(C)S(=O)(=O)c2ccc(OC)cc2)[C@@H](C)CN([C@H](C)CO)C3=O)cc1 | -1 | / | 0 | -3 | / | -7
CO[C@@H]1CN(C)C(=O)c2ccc(NC(=O)C3CC3)cc2OC[C@H](C)N(C(=O)CN(C)C)C[C@H]1C | 1 | / | 0 | 2 | -5 | 0
S=C(Nc1ccc(Oc2ccccc2)cc1)NC1CCCC1 | / | / | -2 | 8 | -2 | -16
O=C(c1ccccc1)c1ccc2nc(-c3ccc(NC(=O)c4ccccc4F)cc3)[nH]c2c1 | / | -10 | / | / | / | 197*
COc1ccc(CCn2nnc(-c3ccc(NC(C)=O)c(Cl)c3)n2)cc1 | / | -9 | / | / | / | 81*
CC(Sc1ccccc1)C(=O)NCC(c1ccco1)N1CCCCC1 (stereo not drawn) | 0 | / | / | -3 | 107* | 12
COc1ccc(S(=O)(=O)Nc2ccc3c(c2)C(=O)N([C@@H](C)CO)C[C@@H](C)[C@@H](CN(C)S(=O)(=O)c2ccc(Cl)cc2)OCCCC[C@H](C)O3)cc1 | 1 | -4[16.7 µM] | 0 | 2 | 35* | -3
CC(C)(C)NC(=O)COc1coc(CN2CCN(Cc3ccccc3)CC2)cc1=O | 0 | -6 | 0 | -4 | 57* | 1
Cc1cc(C)c2nc(SC(C)C(=O)NCC(=O)Nc3ccc(F)c(F)c3F)cc(C)c2c1 (stereo not drawn) | 1 | / | / | 2 | 28* | -2
C[C@@H]1CN([C@H](C)CO)C(=O)c2cc(N(C)C)ccc2O[C@@H]1CN(C)Cc1ccc(C(=O)Nc2ccccc2N)cc1 | 9.2* | 220*[16.7 µM] | / | -1 | -8 | /
COc1cc(C)c(C(C)C)cc1S(=O)(=O)N1CCN(C)CC1 | / | 149* | / | / | / | /
Fc1ccc(-c2ccc(C3[C@@H]4CN(Cc5ccccc5)C[C@H]3N4)cc2)cc1 (stereo partly drawn) | 0 | / | 0 | 0 | -3 | 75*!
CCc1ccc(-c2cc(C)no2)cc1S(=O)(=O)NCc1ccco1 | 1 | 159* | / | -1 | 5 | -20
C/C(=N\NC(=O)C1CC1)c1ccc(Cl)cc1 | 2 | -6 | 121* | 8 | 9 | 1
COc1ccc(NC(=O)Nc2ccc3c(c2)C(=O)N([C@H](C)CO)C[C@@H](C)[C@H](CN(C)C(=O)C2CCCCC2)OCCCC[C@H](C)O3)cc1 | 2 | -24[16.7 µM] | 0 | 0 | 21* | -16
Cn1cnc(S(=O)(=O)N2CCCCN3[C@H](CO)[C@@H](c4ccc(-c5ccccc5)cc4)[C@H]3C2)c1 | 1 | 5[16.7 µM] | 0 | -1 | 26* | -3
N#Cc1ccc(-c2ccc3c(c2)[C@H]2[C@H](CCN2C(=O)CN2CCOCC2)[C@@H](CO)N3)cc1 | 2 | -7[16.7 µM] | -1 | -2 | -6 | 15
CC(=O)Nc1ccc2c(c1)C(=O)N(C)[C@@H]1CC[C@@H](CC(=O)NCCCN3CCOCC3)O[C@@H]1CO2 | -1 | 33[16.7 µM] | 0 | / | / | 8
COc1ccc(-c2cnc3c(c2)C(=O)N([C@H](C)CO)C[C@@H](C)[C@@H](CN(C)C(=O)C2CCC2)O3)cc1 | 0 | -4[16.7 µM] | 0 | 1 | -4 | 8
CCCC#Cc1ccc2c(c1)O[C@H](CN(C)C(=O)NC(C)C)[C@H](C)CN([C@H](C)CO)S2(=O)=O | -1 | -5[16.7 µM] | 0 | 1 | 1 | -18
C/C=C/c1ccc([C@@H]2[C@@H](CO)N(S(C)(=O)=O)C23CN(C(=O)CC)C3)cc1 | -2 | / | 0 | 1 | -6 | 11
COc1ccc(NC(=O)C2CCCN2S(=O)(=O)c2ccc3c(c2)CCC(=O)N3)c(OC)c1 (stereo not drawn) | 2 | 0 | / | -2 | 37* | 16
COc1ccc(/C=N/NC(=O)CCOc2ccccc2C)cc1OC | / | / | -1 | -2 | -4 | 53*

Bioassay records: PubChem BioAssay, Broad Institute
